From ChEMBL document CHEMBL1158601, “Discovery of a novel series of CXCR3 antagonists” (Bioorg Med Chem Lett, 2010)
Activity calls are given as the source filed them. The calls are words filed in the database; no cut-off is given here.

What was measured:
[1] = Aqueous solubility at pH 7.4; type: physicochemical; details: buffer
Summary of the method: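 Aqueous solubility measured at pH 7.4.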

[2] = target: T1, C-X-C chemokine receptor type 5 (Homo sapiens) (UniProt P32302); test: Antagonist activity at human CXCR5 expressed in mouse L1.2 cells assessed as inhibition of CXCL13-induced chemotaxis up to 10 uM after 4 hrs; type: functional, cell-based
T1 sequence (whole entry): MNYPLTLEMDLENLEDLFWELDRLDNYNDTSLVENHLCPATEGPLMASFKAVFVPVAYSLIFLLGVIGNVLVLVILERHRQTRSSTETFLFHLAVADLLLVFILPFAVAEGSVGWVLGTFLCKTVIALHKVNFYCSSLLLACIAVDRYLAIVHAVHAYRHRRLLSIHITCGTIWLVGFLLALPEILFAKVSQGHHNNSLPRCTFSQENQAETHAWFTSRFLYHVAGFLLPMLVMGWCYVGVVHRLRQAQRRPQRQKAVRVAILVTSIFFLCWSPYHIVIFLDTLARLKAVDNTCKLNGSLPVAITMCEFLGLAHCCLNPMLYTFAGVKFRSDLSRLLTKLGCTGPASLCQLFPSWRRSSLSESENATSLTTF
Summary of the method: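 Counter-screen chemotaxis: CXCR5-overexpressing L1.2 cells stimulated with CXCL13, test compounds up to 10 µM.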

[3] = Intrinsic clearance in rat liver microsomes assessed per mg of protein; type: ADME, Microsome
Summary of the method: (§1)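 Intrinsic clearance from stability in human and rat liver microsomes, expressed as µL/min/mg protein.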

[4] = Intrinsic clearance in human liver microsomes assessed per mg of protein; type: ADME, Microsome; summary of the method: as §1

SMILES | solubility [1] | Activity [2] | microsomal CLint [3] | microsomal CLint [4]
COc1cccc(CN(Cc2ccc(-c3nnn[nH]3)cc2)S(=O)(=O)c2ccc(Cl)cc2)c1 | > 100 µM | inactive | – | –
CCOc1ccc(S(=O)(=O)N(Cc2ccccc2)Cc2ccc(C(=O)NCC3CC3)cc2)cc1 | < 10 µM | inactive | – | –
O=C(NCC1CC1)c1ccc(CN(Cc2ccccn2)S(=O)(=O)c2ccc(Cl)cc2)cc1 | < 10 µM | inactive | 538 µL/min/mg | 265 µL/min/mg
O=C(NCC1CC1)c1ccc(CN(Cc2cccc(Cl)c2)S(=O)(=O)c2ccc(Cl)cc2)cc1 | < 10 µM | inactive | – | –
O=S(=O)(c1ccc(Cl)cc1)N(Cc1ccc(-c2nnc(O)o2)cc1)Cc1ccccn1 | – | inactive | – | –
O=S(=O)(c1ccc(Cl)cc1)N(Cc1ccc(-c2nnn[nH]2)cc1)Cc1ccccn1 | > 100 µM | inactive | 25 µL/min/mg | < 10 µL/min/mg
N#Cc1ccc(S(=O)(=O)N(Cc2ccc(C(=O)O)c(F)c2)Cc2ccccn2)cc1 | – | inactive | – | –
COc1ccc(CN(Cc2ccc(-c3nnn[nH]3)cc2)S(=O)(=O)c2ccc(Cl)cc2)cc1 | > 100 µM | inactive | – | –
COc1ccc(S(=O)(=O)N(Cc2ccccc2)Cc2ccc(C(=O)NCC3CC3)cc2)cc1 | < 10 µM | inactive | – | –
O=S(=O)(c1ccc(Cl)cc1)N(Cc1ccc(-c2nnn[nH]2)c(F)c1)Cc1ccccn1 | > 100 µM | inactive | – | –
CCOc1ccc(S(=O)(=O)N(Cc2ccc(-c3nnn[nH]3)cc2)Cc2ccccn2)cc1 | > 100 µM | inactive | – | –
O=C(NCC1CC1)c1ccc(CN(Cc2ccccc2)S(=O)(=O)c2ccc(OC(F)(F)F)cc2)cc1 | < 10 µM | inactive | – | –
O=C(O)c1ccc(CN(Cc2ccccc2F)S(=O)(=O)c2ccc(Cl)cc2)cc1F | – | inactive | < 10 µL/min/mg | –
O=S(=O)(c1ccc(Cl)cc1)N(Cc1ccc(F)cc1)Cc1ccc(-c2nnn[nH]2)cc1 | > 100 µM | inactive | – | –
O=C(NCCc1cccc([N+](=O)[O-])c1)c1ccc(CN(Cc2ccccc2)S(=O)(=O)c2ccc(Cl)cc2)cc1 | < 10 µM | inactive | – | –
COc1ccc(S(=O)(=O)N(Cc2ccccc2)Cc2ccc(C(=O)NCc3ccccc3)cc2)cc1 | < 10 µM | inactive | – | –
O=C(NCc1cccc(Cl)c1)c1ccc(CN(Cc2ccccn2)S(=O)(=O)c2ccc(Cl)cc2)cc1 | < 10 µM | inactive | 1190 µL/min/mg | 583 µL/min/mg
O=C(NCc1cccc(Cl)c1)c1ccc(CN(Cc2ccccc2)S(=O)(=O)c2ccc(Cl)cc2)cc1 | < 10 µM | inactive | – | –
O=S(=O)(c1ccc(Cl)cc1)N(Cc1ccc(-c2nnn[nH]2)cc1)Cc1ccccc1F | > 100 µM | inactive | – | –
O=C(O)c1ccc(CN(Cc2ccccc2)S(=O)(=O)c2ccc(Cl)cc2)cc1 | – | inactive | 20 µL/min/mg | < 10 µL/min/mg
